Format in all cases: functional, organism-based
In experiment [1] the test system is Paracentrotus lividus. As to the kind of experiment: In vivo antiproliferative activity in sea urchin embryos assessed as cleavage alteration at 1 uM measured after 2.5 to 5.5 hrs post fertilization. The essentials: (§1)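 Fertilized sea urchin eggs, cultured at room temperature in filtered seawater with paddle agitation (60 rpm), were exposed as a monolayer (up to 2000 embryos/mL) 8−20 min after fertilization to 2-fold serial dilutions. Compounds came from 10 mM DMSO stocks diluted 10-fold in 96% EtOH, with final DMSO ≤0.05% and EtOH ≤1%. Cleavage alteration was scored microscopically at 2.5−5.5 h post-fertilization. The threshold concentration is the lowest dose giving 100% alteration.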

The subject of experiment [2] is Paracentrotus lividus. As to the kind of experiment: In vivo antiproliferative activity in sea urchin embryos assessed as cleavage alteration at 2 uM measured after 2.5 to 5.5 hrs post fertilization. In outline: as §1
Experiment [3] concerns Paracentrotus lividus. As to the kind of experiment: In vivo antiproliferative activity in sea urchin embryos assessed as cleavage alteration at 4 uM measured after 2.5 to 5.5 hrs post fertilization. The essentials:
as §1

Experiment [4] relates to Paracentrotus lividus. As to the kind of experiment: In vivo antiproliferative activity in sea urchin embryos assessed as cleavage alteration up to 4 uM measured after 2.5 to 5.5 hrs post fertilization. In outline: as §1

Structures are written as SMILES. Calls of active or inactive are those of the source.

As to `COc1ccc(-c2cccc3c(OC)c(OC)c4c(c23)OCO4)cc1`, the outcome with Paracentrotus lividus [1], in the experiment on Paracentrotus lividus [2] and in the experiment on Paracentrotus lividus [3] was Active.
As to `COc1ccc(C(=O)CC(O)Cc2ccc3c(c2)OCO3)cc1` (stereo not given), in the experiment on Paracentrotus lividus [4], the outcome was inactive.
`COc1ccc(-c2cccc3cc4c(c(OC)c23)OCO4)cc1`: in the experiment on Paracentrotus lividus [3], the result was Active.
Turning to `COc1cc(-c2cccc3cc4c(cc23)OCO4)cc(OC)c1OC`, the result in the experiment with Paracentrotus lividus [2] and in the experiment with Paracentrotus lividus [3] was Active.
Consider `COc1ccc(-c2cccc3cc4c(cc23)OCO4)cc1`, for which the outcome in the experiment on Paracentrotus lividus [4] was inactive.
Same read-out and setting: under `COc1ccc(C(N)CC(O)Cc2cc(OC)c3c(c2OC)OCO3)cc1` (stereo not given) stands “inactive”; under `COc1ccc(C(=O)CC(O)Cc2cc(OC)c3c(c2)OCO3)cc1` (stereo not given), “inactive”.
Take `COc1ccc(C(O)CC(O)Cc2cc(OC)c3c(c2OC)OCO3)cc1` (stereo not given): the outcome in the experiment with Paracentrotus lividus [2] was Active.
Turning to `COc1ccc(-c2cccc3c(OC)c(OC)c(OC)c(OC)c23)cc1`, in the experiment on Paracentrotus lividus [4], the outcome was inactive.
Consider `COc1ccc(-c2cccc3c(OC)c4c(c(OC)c23)OCO4)cc1`, for which, in the experiment on Paracentrotus lividus [4], the result was inactive.
`COc1ccc(-c2cccc3cc(OC)c4c(c23)OCO4)cc1`: the outcome in the experiment on Paracentrotus lividus [4] was inactive.
With `COc1ccc(C2CC(O)Cc3c(OC)c4c(c(OC)c32)OCO4)cc1` (stereo not given), in the experiment on Paracentrotus lividus [4], the result was inactive.

The record behind these values is ChEMBL document CHEMBL4477161, “Facile Synthesis of Natural Alkoxynaphthalene Analogues from Plant Alkoxybenzenes” (J Nat Prod, 2016).
